EP2 modulator: EP2 receptor modulators, cAMP readout, primary screen, cell-based, HTRF cAMP, PGE2 stimulation. induction, % at 25 µM. Prostaglandin E2 receptor EP2 subtype (Homo sapiens), P43116. 0.83% of 260,000 active. EP2-expressing cells, cAMP HTRF FRET, PGE2 co-stimulation;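 active = compounds whose cAMP rise, as percent of the full-agonist control response, exceeds 60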;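 also: rat C6 glioma line stably carrying human EP2 under a CMV promoter; the protocol text gives 20 µM as final concentration; 100% = response of wells given 1 µM PGE2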
NPY2 pot ag: NPY-Y2 potentiators or agonists, primary screen, cell-based; Neuropeptide Y receptor type 2 (Homo sapiens), P49146; cells expressing NPY-Y2, potentiator/agonist read-out; activation, % at 3.6 µM; 0.45% of 220,000 active; AID 1359, 2008; in the data active = activation above about 27%;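 also: cells stimulated with NPY near EC25 plus isoproterenol at EC100; 0% = vehicle plus submaximal agonist and 100% = vehicle plus saturating agonist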
NPY-Y2 antag: NPY-Y2 receptor antagonists, primary screen, cell-based; Neuropeptide Y receptor type 2 (Homo sapiens), P49146; NPY-Y2 expressing cells, antagonist mode; inhibition, % at 2.7 µM; 0.99% of 140,000 active; in the data active = inhibition above about 17%;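 also: 0% = vehicle with agonist challenge and 100% = reference antagonist with challenge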
NPY-Y1 antag: NPY-Y1 receptor antagonists, primary screen, cell-based; HEK293-CNG Y1 cells, membrane potential fluorescence; NPY at EC95, then isoproterenol; AID 1040, 2008; inhibition, % at 3.6 µM; Neuropeptide Y receptor type 1 (Homo sapiens), P25929; 1% of 200,000 active;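 active = inhibition above the campaign mean inhibition of all tested compounds plus 3 SD, cut at about 20% in these data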;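 also: 0% = DMSO wells given NPY plus isoproterenol and 100% = isoproterenol alone without NPY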
Target sequence (P25929 whole entry, looked up): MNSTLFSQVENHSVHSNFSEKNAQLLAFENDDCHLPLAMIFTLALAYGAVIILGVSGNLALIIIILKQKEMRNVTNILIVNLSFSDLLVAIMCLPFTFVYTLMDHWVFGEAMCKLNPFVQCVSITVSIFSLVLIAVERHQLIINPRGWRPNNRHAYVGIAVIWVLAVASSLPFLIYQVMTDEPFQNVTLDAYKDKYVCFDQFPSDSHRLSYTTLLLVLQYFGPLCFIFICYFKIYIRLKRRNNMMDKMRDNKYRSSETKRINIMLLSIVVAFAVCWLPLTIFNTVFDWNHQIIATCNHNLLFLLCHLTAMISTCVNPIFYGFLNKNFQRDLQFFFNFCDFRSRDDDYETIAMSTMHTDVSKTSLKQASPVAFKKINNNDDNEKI
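Test system – HEK293 Y1/CNG channel cell line · Also added – NPY agonist 25 nM, then isoproterenol 1 µM plus Ro 20-1724 25 µM · Compound dosing – one concentration, 3.6 µM, in 0.4% DMSO · Schedule – compound incubation 1 h at room temperature, readout 45 min post-stimulation · Technique – fluorescence, membrane potential probe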
EP2 antag: human EP2 receptor antagonists, primary screen, TR-FRET cAMP, C6 glioma cells | Prostaglandin E2 receptor EP2 subtype (Homo sapiens), P43116 | C6 glioma cells expressing human EP2; cells stimulated with saturating PGE2 | inhibition, % at 25 µM | 0.52% of 260,000 active;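 active = percent inhibition above 40 after rounding to a whole number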;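 also: rat C6 glioma host cells with rolipram phosphodiesterase inhibitor present; the protocol text gives 20 µM as final concentration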
NPY-Y1 PAM-ag: NPY-Y1 receptor potentiators or agonists, primary screen, cell-based; 0.37% of 220,000 active; activation, % at 3.6 µM; AID 1304, 2008; NPY-Y1 expressing cells, potentiator/agonist activation; in the data active = activation above about 33%, passing the limit was not always enough;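 also: cells stimulated with NPY at EC10 then isoproterenol at EC100; 0% = low agonist plus stimulus and 100% = saturating agonist plus stimulus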
* hit, by the source's call; ! = a repeat was not active. Rows were chosen to be rich in hits. Some 2.8% of all compounds tested hit in one or more screens of this group.

What do the screens show for `Cc1ccc(NC(=O)c2cc([N+](=O)[O-])ccc2NCc2cccnc2)cc1Cl`?
EP2 modulator: 13.4; NPY2 pot ag: 15.2; NPY-Y2 antag: -3.8; NPY-Y1 antag: -6.2; EP2 antag: 5.2; NPY-Y1 PAM-ag: 38.7*

How did COc1nc(N)c(S(=O)(=O)c2ccccc2)cc1C#N do in these assays?
EP2 modulator: 27.2; NPY2 pot ag: 3.1; NPY-Y2 antag: 0.8; NPY-Y1 antag: 4.6; EP2 antag: 4.5; NPY-Y1 PAM-ag: 3.6

Results for CCC(C)n1nnc2c(=O)oc3ccccc3c21 (stereo not drawn) ?
EP2 modulator: -17.0; NPY2 pot ag: 29.8; NPY-Y2 antag: -2.4; NPY-Y1 antag: -8.0; EP2 antag: 8.6; NPY-Y1 PAM-ag: 48.1

What do the screens show for `CC(NC(=O)CN1C(=O)NC(Cc2ccccc2)(Cc2ccccc2)C1=O)C12CC3CC(CC(C3)C1)C2` (stereo not drawn)?
EP2 modulator: 0.3; NPY2 pot ag: -90.3; NPY-Y2 antag: 160.8*; NPY-Y1 antag: 130.3*; EP2 antag: 15.0; NPY-Y1 PAM-ag: -127.4

What do the screens show for `CC(C)(C)c1ccc(S(=O)(=O)/C=C/C#N)cc1`?
EP2 modulator: -19.6; EP2 antag: 96.6*

How did N=C1/C(=C\c2ccc(-c3cccc(C(=O)O)c3)o2)C(=O)N=C2SC=C(c3ccccc3)N12 do in these assays?
EP2 modulator: -49.8; NPY2 pot ag: 18.0; EP2 antag: 59.0*; NPY-Y1 PAM-ag: 12.4

How did Cc1ccc(NC(=S)N(Cc2cc3ccc(C)c(C)c3[nH]c2=O)C2CCCC2)cc1 do in these assays?
EP2 modulator: 18.7; EP2 antag: 10.2

What do the screens show for `NS(=O)(=O)c1ccc(NC(=O)c2ccc(-c3cc(Cl)ccc3Cl)o2)cc1`?
EP2 modulator: -3.6; EP2 antag: 7.4

How did O=C(Nc1nnc(-c2cccs2)s1)c1ccco1 do in these assays?
EP2 modulator: 4.0; EP2 antag: 44.3*

What do the screens show for `CS(=O)(=O)Nc1ccc(Nc2c3ccccc3nc3ccccc23)cc1`?
EP2 modulator: -18.0; EP2 antag: 63.7*

What do the screens show for `c1ccc(CCCCNCC2COc3ccccc3O2)cc1` (stereo not drawn)?
EP2 modulator: 16.7; NPY2 pot ag: -18.8; NPY-Y1 antag: 20.3*; EP2 antag: 4.2; NPY-Y1 PAM-ag: -4.5

Results for COc1ccccc1C(c1nnnn1CCc1ccccc1)N1CCN(c2ccccc2)CC1 (stereo not drawn) ?
EP2 modulator: 8.6; NPY2 pot ag: -1.6; NPY-Y2 antag: -2.6; NPY-Y1 antag: 1.8; EP2 antag: 12.0; NPY-Y1 PAM-ag: 14.1

How did Cc1cc(NC(=O)c2cnn3c(C(F)(F)F)cc(-c4ccccc4)nc23)no1 do in these assays?
EP2 modulator: -54.9; NPY2 pot ag: 1.1; NPY-Y2 antag: -2.4; NPY-Y1 antag: -1.8; EP2 antag: 51.0*; NPY-Y1 PAM-ag: 17.9

What do the screens show for `Cc1nc(Cl)sc1C(=O)O`?
EP2 modulator: 21.9; NPY2 pot ag: 0.3; NPY-Y2 antag: 3.2; NPY-Y1 antag: 2.9; EP2 antag: 3.2; NPY-Y1 PAM-ag: 2.5

What do the screens show for `CCn1ncc(Br)c1C(=O)Nc1ccccc1OC`?
EP2 modulator: 63.2*; NPY2 pot ag: -1.9; NPY-Y1 antag: 2.9; EP2 antag: 6.7; NPY-Y1 PAM-ag: -11.3

What do the screens show for `c1ccc(-c2cc3ccccc3nc2N2CCCC2)cc1`?
EP2 modulator: 17.9; NPY2 pot ag: 1.3; NPY-Y2 antag: 3.6; NPY-Y1 antag: 6.7; EP2 antag: 12.4; NPY-Y1 PAM-ag: -14.7

What do the screens show for `Cc1sc(C(=O)Nc2ccco2)c(C#N)c1C`?
EP2 modulator: 8.9; EP2 antag: 13.7

What do the screens show for `CCc1c(C)sc2ncn(C3CCN(C(=O)c4cccs4)CC3)c(=O)c12`?
EP2 modulator: -66.8

Results for COc1ccc([C@@H](C)c2cc3c(cc2O)OCO3)cc1 ?
EP2 modulator: -14.5; EP2 antag: 13.0

How did N#Cc1nc(COc2ccc(Cl)cc2Cl)oc1N1CCOCC1 do in these assays?
EP2 modulator: 3.0; NPY2 pot ag: 13.2; NPY-Y2 antag: 3.9; NPY-Y1 antag: 7.7; EP2 antag: 7.4; NPY-Y1 PAM-ag: -21.5

Results for O=C(COc1ccc2ccccc2c1)Nc1ccc2c3c(cccc13)CC2 ?
EP2 modulator: -22.5; NPY2 pot ag: 5.0; NPY-Y2 antag: 20.9*; NPY-Y1 antag: 10.0; EP2 antag: 8.6; NPY-Y1 PAM-ag: -3.5

How did C[C@]12CCC(=O)C=C1[C@H](O)C[C@@H]1[C@@H]2[C@@H](O)C[C@@]2(C)[C@H]1CC[C@]2(O)C(=O)CO do in these assays?
EP2 modulator: 47.8; NPY2 pot ag: 101.3*; NPY-Y2 antag: 0.5; NPY-Y1 antag: -12.8; EP2 antag: 13.9; NPY-Y1 PAM-ag: 117.0*

How did CC(=O)N(Cc1cc2ccc(C)cc2n2nnnc12)C1CCCCC1 do in these assays?
EP2 modulator: -22.4; EP2 antag: 2.9

Results for CCCN(CCC)CCCNC(=S)Nc1ccc2nc(N3CCCC3)cc(C)c2c1 ?
EP2 modulator: -44.1; NPY2 pot ag: -11.5; NPY-Y1 antag: 21.7*; EP2 antag: 8.3; NPY-Y1 PAM-ag: -24.6

Results for CCOc1ccc(NC(=O)CSc2nnc(-c3ccc(Br)cc3)o2)cc1 ?
EP2 modulator: 25.6; EP2 antag: 9.3

What do the screens show for `O=C(Nc1nc2c(Br)cc(Br)cc2c(=O)s1)c1ccco1`?
EP2 modulator: 65.2*; NPY2 pot ag: -14.3; EP2 antag: 12.8; NPY-Y1 PAM-ag: -0.3

Results for CC1(C)Cc2cccc(OCC(O)CN3CCN(c4ccccn4)CC3)c2O1 (stereo not drawn) ?
EP2 modulator: -1.6; NPY2 pot ag: 91.0*; NPY-Y2 antag: 1.1; NPY-Y1 antag: -14.7; EP2 antag: 10.2; NPY-Y1 PAM-ag: 103.9*

What do the screens show for `COc1cc(OC)c(NC(=O)c2c(-c3ccccc3)noc2C)cc1Cl`?
EP2 modulator: 9.9; NPY2 pot ag: 3.7; NPY-Y2 antag: 1.6; NPY-Y1 antag: 3.9; EP2 antag: 9.2; NPY-Y1 PAM-ag: 8.0

What do the screens show for `O=C1c2ccccc2C(=O)N1c1ccc(Cc2ccc(N3C(=O)c4ccccc4C3=O)cc2)cc1`?
EP2 modulator: 14.7; EP2 antag: 48.5*

Results for Cc1ccc(C(=O)Nc2cc([N+](=O)[O-])ccc2C)cc1 ?
EP2 modulator: -5.5; NPY2 pot ag: -0.2; NPY-Y1 antag: 3.7; EP2 antag: 8.7; NPY-Y1 PAM-ag: 0.9

Compound activity as filed in PubChem.
